Test results published in article PMC10895701 (Nature structural & molecular biology, 2023).

Tests used:
OCT1CS [1] = experiment: 14C-metformin uptake in oocytes expressing OCT1CS; format: cell-based
WT hOCT1 = conditions: cited from earlier work
OCT1CS [2] = experiment: 3H-MPP+ uptake in X. laevis oocytes expressing OCT1CS; format: cell-based; conditions: 30 min uptake
How it was run: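 Xenopus laevis oocytes injected with 30 ng cRNA, expressed 2–4 days at 17°C. Uptake of 3H-MPP+ (specific radioactivity 0.06 Ci/mmol) over a concentration series, 30 min uptake. Background corrected with water-injected oocytes; radioactivity counted. Kt fitted, reported ± s.e.m.; n=3 biologically independent replicates.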

Row | SMILES | Kt for metformin (OCT1CS [1]) | Kt for metformin, previous reports (WT hOCT1) | Michaelis constant for transport (Kt) for MPP+ transport (OCT1CS [2])
1 | CN(C)C(=N)N=C(N)N [metformin] | ~ 3 mM | 1 to 5 mM | –
2 | C[n+]1ccc(-c2ccccc2)cc1 [MPP^+, 1-methyl-4-phenylpyridinium] | – | – | ~ 50 μM
